Test results published in the RNAGym collection of RNA variant scans (doi:10.1126/science.aae0568).
Variants at the floor of the assay were thinned out.

B1: tRNA (parent)
chain: GUUCCGUUGGCGUAAUGGUAACGCGUCUCCCUCCUAAGGAGAAGACUGCGGGUUCGAGUCCCGUACGGAACG

Variants of: B1
Experiment: yeast fitness relative to wild type (ratio to wild type); higher = fitter; tRNA-Arg(CCU), competitive growth, 37 C, YPD
How it was run: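 Variants of the tRNA-Arg(CCU) gene were chemically synthesised with a 3% per-site mutation rate across 69 sites and placed at the native genomic locus in Saccharomyces cerevisiae. Six parallel replicates of the pooled strains were competed in YPD at 37°C for 24 hours, and gene amplicons from the start and end populations were read by 100-nucleotide paired-end sequencing. Darwinian fitness relative to wild type was derived from changes in genotype frequencies. Genotypes required ≥ 100 starting reads, and estimates < 0.5 were set to 0.5.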

Compared with U16C A36G, U16C A36G G50A is lower in yeast fitness: 1.03 for the first, 0.594 for the second.

U16C A36U G44C A65C and U16C A37C A42G G56C cannot be ordered by yeast fitness: no more than 0.5 for the first, no more than 0.5 for the second.

Going from U16C A37C C55G A69U to U16C A37C G67A, the yeast fitness rises from no more than 0.5 to 0.553.

First: U16C A37G C61G A69G
Second: U16C A40C
The yeast fitness of the first is lower: 0.687 for the first, 0.923 for the second.

Going from U16C A40U to U16C A40U A57C, the yeast fitness falls from 0.789 to no more than 0.5.

First: U16C A40U A57C C66U
Second: U16C A40U A65C
The yeast fitness of the first is lower: no more than 0.5 for the first, 0.626 for the second.

First: U16C A40U A70U
Second: U16C A40U G50U
The yeast fitness of the first is higher: 0.683 for the first, no more than 0.5 for the second.

Compared with U16C A40U G67A, U16C A40U U47A is lower in yeast fitness: 0.536 for the first, 0.532 for the second.

Compared with U16C A42C, U16C A42G G58A is lower in yeast fitness: 0.93 for the first, 0.52 for the second.

Compared with U16C A42U, U16C A42U G63C is lower in yeast fitness: 0.969 for the first, no more than 0.5 for the second.

First: U16C A43C
Second: U16C A43C U54A
The yeast fitness of the first is higher: 1.01 for the first, no more than 0.5 for the second.

Compared with U16C A43C U54A C55U C60U G68A, U16C A43C U54A C60U G68A is higher in yeast fitness: no more than 0.5 for the first, 0.55 for the second.

U16C A43U G48C C60G and U16C A43U G51C A57C C60G G67A cannot be ordered by yeast fitness: no more than 0.5 for the first, no more than 0.5 for the second.

U16C A45C C60G and U16C A45U C49U G51A A57C C60G cannot be ordered by yeast fitness: no more than 0.5 for the first, no more than 0.5 for the second.

First: U16C A57C
Second: U16C A57G
The yeast fitness of the first is lower: 0.674 for the first, 0.925 for the second.

Going from U16C A57U C66U to U16C A65C, the yeast fitness rises from 0.531 to 0.955.

Compared with U16C A65G, U16C A65U is higher in yeast fitness: 0.95 for the first, 0.965 for the second.

First: U16C A69C
Second: U16C A70C
The yeast fitness of the first is lower: 0.889 for the first, 1.1 for the second.

First: U16C A70G
Second: U16C C22A C24A U26C
The yeast fitness of the first is higher: 0.945 for the first, no more than 0.5 for the second.

U16C C22A C31G C46A C49U U54C G68A and U16C C22A U53C C66G A69U cannot be ordered by yeast fitness: no more than 0.5 for the first, no more than 0.5 for the second.

Compared with U16C C22G, U16C C22G A43U is lower in yeast fitness: 0.968 for the first, 0.692 for the second.

Going from U16C C22G C46G C49U A69U to U16C C22G C62U, the yeast fitness rises from 0.55 to 0.716.

Compared with U16C C22G G58A U64G, U16C C22G U53A is higher in yeast fitness: no more than 0.5 for the first, 0.544 for the second.

First: U16C C22G U54C
Second: U16C C22U
The yeast fitness of the first is lower: 0.661 for the first, 0.741 for the second.

Compared with U16C C22U A37U, U16C C22U A37U C49A is lower in yeast fitness: 0.576 for the first, 0.574 for the second.

Compared with U16C C22U C24U C29U, U16C C22U C24U C29U C60U is higher in yeast fitness: no more than 0.5 for the first, 0.551 for the second.

Compared with U16C C22U G25A C31G G52A, U16C C22U G63A is lower in yeast fitness: 0.589 for the first, 0.545 for the second.

U16C C22U G68C and U16C C22U U47A C60G C62A cannot be ordered by yeast fitness: no more than 0.5 for the first, no more than 0.5 for the second.

Going from U16C C24G to U16C C24G U28A, the yeast fitness falls from 0.64 to no more than 0.5.

U16C C24G U28A A43C and U16C C24G U32A A69C cannot be ordered by yeast fitness: no more than 0.5 for the first, no more than 0.5 for the second.

Compared with U16C C24U C33U C55A, U16C C27A is higher in yeast fitness: no more than 0.5 for the first, 0.963 for the second.

Compared with U16C C27G A43C C62U, U16C C27G C33A G38C A42G is higher in yeast fitness: no more than 0.5 for the first, 0.884 for the second.

Going from U16C C27G C60G to U16C C27U, the yeast fitness rises from 0.603 to 1.02.

Compared with U16C C27U A42G G67A, U16C C27U U64G is higher in yeast fitness: no more than 0.5 for the first, 0.536 for the second.

Compared with U16C C29A, U16C C29A C55G is lower in yeast fitness: 0.629 for the first, 0.573 for the second.

Going from U16C C29G C49U to U16C C29G C49U C60G, the yeast fitness falls from 0.535 to no more than 0.5.

First: U16C C29G U53A U64C
Second: U16C C29U
The yeast fitness of the first is lower: no more than 0.5 for the first, 0.738 for the second.

U16C C29U A36U A40C C46U U64C and U16C C29U A36U C66U G67A cannot be ordered by yeast fitness: no more than 0.5 for the first, no more than 0.5 for the second.

Going from U16C C29U G58A A69U to U16C C30A A37U, the yeast fitness falls from 0.577 to no more than 0.5.

U16C C30A G41C A45C C46G and U16C C30G C61U G68A cannot be ordered by yeast fitness: no more than 0.5 for the first, no more than 0.5 for the second.

U16C C30U A36U and U16C C30U C34G G39A cannot be ordered by yeast fitness: no more than 0.5 for the first, no more than 0.5 for the second.

First: U16C C30U C62U
Second: U16C C31A
The yeast fitness of the first is lower: 0.645 for the first, 0.906 for the second.

First: U16C C31A G56A A65G C66A G68C
Second: U16C C31G A36U C60G
The yeast fitness of the first is lower: no more than 0.5 for the first, 0.694 for the second.

First: U16C C31G C34A
Second: U16C C31G G41A G52C C60U C62G C66G
The yeast fitness of the first is higher: 0.678 for the first, no more than 0.5 for the second.

Compared with U16C C31U, U16C C31U C33A C34G U35A G52A is lower in yeast fitness: 0.953 for the first, no more than 0.5 for the second.

U16C C33A A40C and U16C C33G C49A C55G G56C cannot be ordered by yeast fitness: no more than 0.5 for the first, no more than 0.5 for the second.

Going from U16C C33G G51A C55A to U16C C33U, the yeast fitness rises from no more than 0.5 to 0.686.

Compared with U16C C33U A36C, U16C C33U A36C C49G is lower in yeast fitness: 0.589 for the first, no more than 0.5 for the second.

U16C C33U C60U G67C and U16C C33U G58A cannot be ordered by yeast fitness: no more than 0.5 for the first, no more than 0.5 for the second.

First: U16C C33U G63C
Second: U16C C34A A37G U59A
The yeast fitness of the first is higher: 0.508 for the first, no more than 0.5 for the second.

U16C C34A G39C G52A G58A and U16C C34A G41A cannot be ordered by yeast fitness: no more than 0.5 for the first, no more than 0.5 for the second.

First: U16C C34G C55A
Second: U16C C34G C55G
The yeast fitness of the first is higher: 0.58 for the first, no more than 0.5 for the second.

U16C C34G G38C C62G A69C and U16C C34U C49G cannot be ordered by yeast fitness: no more than 0.5 for the first, no more than 0.5 for the second.

Going from U16C C46A to U16C C46A G56A, the yeast fitness falls from 1.02 to 0.769.

Compared with U16C C46G, U16C C46G A57U is lower in yeast fitness: 0.979 for the first, 0.588 for the second.

Going from U16C C49A G63A to U16C C49G, the yeast fitness rises from no more than 0.5 to 0.909.

Going from U16C C49G C55G C60A C62A G68A A69U to U16C C49U, the yeast fitness rises from no more than 0.5 to 0.867.

First: U16C C49U A69U
Second: U16C C49U A70G
The yeast fitness of the first is lower: 0.555 for the first, 0.581 for the second.

Compared with U16C C49U A70U, U16C C55A G67A A70G is lower in yeast fitness: 0.745 for the first, no more than 0.5 for the second.

Going from U16C C55U to U16C C55U A57C G58A, the yeast fitness falls from 0.831 to 0.593.

First: U16C C55U G67A
Second: U16C C60U
The yeast fitness of the first is lower: 0.528 for the first, 0.79 for the second.

Going from U16C C61G to U16C C62G, the yeast fitness rises from 0.63 to 0.717.

Compared with U16C C62U C66U, U16C C66A is lower in yeast fitness: 0.722 for the first, 0.711 for the second.

First: U16C G17A
Second: U16C G17A C27U C34G G38C A43G C62A
The yeast fitness of the first is higher: 0.797 for the first, no more than 0.5 for the second.

Going from U16C G17A C33U C49A C62G to U16C G17C, the yeast fitness rises from 0.57 to 0.665.

Compared with U16C G17C C24U, U16C G17C C27G A65U is lower in yeast fitness: 0.559 for the first, no more than 0.5 for the second.

U16C G17C C31U A37U and U16C G18A C24G A57C cannot be ordered by yeast fitness: no more than 0.5 for the first, no more than 0.5 for the second.

U16C G18A C34G G39A C62A and U16C G18U C24U A45C C46G cannot be ordered by yeast fitness: no more than 0.5 for the first, no more than 0.5 for the second.

U16C G23C C29G A43U G50A A65C and U16C G23C G51C cannot be ordered by yeast fitness: no more than 0.5 for the first, no more than 0.5 for the second.

First: U16C G25C U26C C34U U64G
Second: U16C G25C U47A A65G
The yeast fitness of the first is higher: 0.528 for the first, no more than 0.5 for the second.

Compared with U16C G38C A65U C66U, U16C G39A C61G C62G is lower in yeast fitness: 0.569 for the first, no more than 0.5 for the second.

Going from U16C G41C to U16C G41C C46A, the yeast fitness falls from 0.867 to 0.721.

Compared with U16C G44A U54C G56C, U16C G48A is higher in yeast fitness: 0.558 for the first, 0.996 for the second.

Going from U16C G48C C49U A65C A70C to U16C G51A A70G, the yeast fitness rises from no more than 0.5 to 0.578.

Going from U16C G51C C55G C62A to U16C G52A, the yeast fitness rises from no more than 0.5 to 0.713.

Compared with U16C G56A, U16C G56A A69U is lower in yeast fitness: 1.01 for the first, 0.799 for the second.

First: U16C G58A
Second: U16C G67A
The yeast fitness of the first is lower: 0.87 for the first, 0.891 for the second.

Compared with U16C G68C A69U, U16C U19A is higher in yeast fitness: no more than 0.5 for the first, 1.16 for the second.

Compared with U16C U19A U26A, U16C U19C A21C G23C C49G G52A is lower in yeast fitness: 0.648 for the first, no more than 0.5 for the second.

Compared with U16C U19C A65G, U16C U19C U35C is lower in yeast fitness: 1.05 for the first, no more than 0.5 for the second.

U16C U26A C46U G56A C61G G67A and U16C U26C A36C U64A A70C cannot be ordered by yeast fitness: no more than 0.5 for the first, no more than 0.5 for the second.

U16C U26C C33U G63C and U16C U26G C61U cannot be ordered by yeast fitness: no more than 0.5 for the first, no more than 0.5 for the second.

Going from U16C U28A to U16C U28G C30G A40C A42U, the yeast fitness falls from 0.827 to no more than 0.5.

With U16C U32C G41C G50A C61G the yeast fitness was 0.567.
